Assay results: ChEMBL document CHEMBL3856288, “Amidate Prodrugs of Deoxythreosyl Nucleoside Phosphonates as Dual Inhibitors of HIV and HBV Replication” (J Med Chem, 2016)

Columns and labels:
[1] = Cytotoxicity against human MT4 cells assessed as decrease in cell viability after 5 days by MTT assay; format: toxicity, cell-based
[2] = Antiviral activity against HIV2 ROD infected in human MT4 cells assessed as protection against virus-induced cytopathic effect after 5 days by MTT assay; format: functional, cell-based, Human immunodeficiency virus type 2 (ISOLATE ROD); conditions: Human immunodeficiency virus 2, MT4, 120 h
[3] = tested on: Human immunodeficiency virus 1; experiment: Antiviral activity against HIV1 3B infected in human MT4 cells assessed as protection against virus-induced cytopathic effect after 5 days by MTT assay; format: functional, cell-based; conditions: Human immunodeficiency virus 1, 3B, MT4, 120 h
[4] = Cytotoxicity against human HepG2(2.2.15) cells assessed as reduction in cell viability by MTS assay; format: toxicity, cell-based
Summary of the method: (§1)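 HepG2 2.2.15 cells (stable line carrying two copies of the HBV ayw1 genome) were seeded at 1.5 × 10^4 cells/well in DMEM with 2% FBS and G418. After 16−24 h, compound was added in triplicate, and medium plus compound was renewed on day 3. On day 6, supernatant was Pronase-treated and extracellular HBV DNA was quantified by TaqMan qPCR against an HBV DNA standard curve to give EC50/EC90. Cell viability was read by MTS uptake to give CC50.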

Hepatitis B virus [5] = experiment: Antiviral activity against HBV ayw1 infected in human HepG2(2.2.15) cells assessed as reduction in viral replication by measuring extracellular viral DNA copy number after 6 days by real-time qPCR method; format: functional, cell-based; conditions: ayw1, HepG2 2.2.15, 144 h; summary of the method: as §1
[6] = Half life in human liver microsomes at 0.1 uM in presence of NADPH-regenerating system by HPLC MS/MS method; format: ADME
Summary of the method: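 Pooled liver microsomes preincubated 10 min at 37 °C with NADPH-regenerating system (1 mM NADP, 5 mM G6P, 1 U/mL G6PDHase) in phosphate buffer pH 7.4, 3 mM MgCl2, 1 mM EDTA; compound added at 0.1 μM final; samples at 0, 15, 30, 45, 60 min quenched in acetonitrile/methanol, analysed by HPLC MS/MS.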

[7] = Selectivity ratio of CC50 for human HepG2(2.2.15) cells to EC50 for reduction in HBV ayw1 intracellular DNA copy number; format: ADME, cell-based; conditions: read-out: Ratio CC50/EC50
Summary of the method: (§2)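 The protocol was the same as the primary HepG2 2.2.15 assay (triplicate dosing, medium plus compound renewed on day 3, 6-day course). At the end, total intracellular DNA was isolated from the cells and HBV DNA copy number was measured by TaqMan qPCR to give EC50/EC90. CC50 came from MTS viability, and SI was taken as CC50/EC50.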

[8] = Selectivity ratio of CC50 for human HepG2(2.2.15) cells to EC50 for reduction in HBV ayw1 extracellular DNA copy number; conditions: read-out: Ratio CC50/EC50
Summary of the method: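 HepG2 2.2.15 cells (two HBV ayw1 genome copies), 1.5 × 10^4 cells/well in DMEM with 2% FBS and G418; compound dosed in triplicate and medium renewed on day 3. On day 6, Pronase-treated supernatant HBV DNA measured by TaqMan qPCR against a standard curve, giving EC50. MTS uptake gave CC50, and the ratio was calculated from these.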

[9] = Selectivity index, ratio of CC50 for human MT4 cells to EC50 for HIV1 3B infected in human MT4 cells; format: toxicity, cell-based; conditions: read-out: Ratio CC50/EC50
[10] = Half life in human liver S9 fraction at 100 uM by HPLC-UV method; format: ADME, subcellular
Summary of the method: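 Incubation started by adding human liver S9 fraction (4 mg/mL) at 37 °C; aliquots at 0, 10, 20, 30, 60 min quenched in acetonitrile, centrifuged, supernatant analysed by C18 HPLC with UV at 260 nm; parent peak area versus time 0 gave percent remaining and half-life.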

Hepatitis B virus [11] = experiment: Antiviral activity against HBV ayw1 infected in human HepG2(2.2.15) cells assessed as reduction in viral replication by measuring intracellular viral DNA copy number after 6 days by real-time qPCR method; format: functional, cell-based; conditions: ayw1, HepG2 2.2.15, 144 h; summary of the method: as §2
[12] = Selectivity index, ratio of CC50 for human MT4 cells to EC50 for HIV2 ROD infected in human MT4 cells; format: toxicity, cell-based; conditions: read-out: Ratio CC50/EC50
[13] = Drug level in acetone-d6/pH 7.6 Trizma buffer treated with 1'alpha-(Adenin-9-yl)-2'-deoxy-3'-O-{[N-(diisoamyl-L-aspartate)](phenoxy)methylphosphonoamidate}-L-threose assessed as baker's yeast carboxypeptidase Y-mediated compound formation at 1 mg after 3 hrs by RP-HPLC/mass spectra analysis; format: ADME; conditions: saccharomyces cerevisiae, in vitro, pH 7.6, 3 h
[14] = Chemical stability of the compound in pH 1 phosphate buffer at 2 mg after 1 to 2 hrs by 31P NMR method; format: physicochemical
Summary of the method: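 Prodrug (2.0 mg) dissolved in 0.2 mL acetone-d6 plus 0.3 mL pH 1 buffer (equal parts 0.2 M HCl and 0.2 M KCl); in situ 31P NMR (202 MHz) at 37 °C, spectra recorded every 30 min over 14 h, tracking loss of the diastereomer peaks.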

[15] = Drug metabolism in acetone-d6/pH 7.6 Trizma buffer assessed as baker's yeast carboxypeptidase Y-mediated (S)-2-((((3R,5R)-5-(6-amino-9H-purin-9-yl)tetrahydrofuran-3-yloxy)methyl)oxidophosphorylamino)-4-(isopentyloxy)-4-oxobutanoate formation at 1 mg after 3 hrs by RP-HPLC/mass spectra analysis; format: ADME; conditions: saccharomyces cerevisiae, pH 7.6, 3 h
[16] = Chemical stability of the compound in pH 8 phosphate buffer assessed as parent compound remaining at 2 mg after 14 hrs by 31P NMR method; format: physicochemical; conditions: read-out: Stability
Summary of the method: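 Prodrug (2 mg) in 0.2 mL acetone-d6 plus 0.3 mL pH 8 buffer (0.1 M Na2HPO4 adjusted with 0.1 M HCl); in situ 31P NMR (202 MHz) at 37 °C, spectra every 30 min over 14 h; parent remaining followed by diastereomer peak disappearance.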

For `Nc1nc2c(ncn2[C@H]2C[C@@H](OCP(=O)(O)O)CO2)c(=O)[nH]1`, the CC50 at 120 h [1] was greater than 302 µM, the EC50 [2] was greater than 302 µM and the EC50 [3] was greater than 302 µM. For the same compound, the CC50 [4] was greater than 100 µM, the EC50 (Hepatitis B virus [5]) was greater than 100 µM and the EC90 (Hepatitis B virus [5]) was greater than 100 µM.
`CCCOC(=O)[C@H](Cc1ccccc1)NP(=O)(CO[C@H]1CO[C@@H](n2cnc3c(N)ncnc32)C1)N[C@@H](Cc1ccccc1)C(=O)OCCC` gave a CC50 at 120 h [1] of 1.12 µM, an EC50 [2] of 0.002 µM and a half-life at 0.1 µM [6] of 7 min. The EC50 [3] was 0.0033 µM, the selectivity ratio [7] was greater than 3330 and the selectivity ratio [8] was greater than 1000. The CC50 [4] was greater than 10 µM, the selectivity ratio [9] was 347 and the half-life at 100 µM [10] was less than 10 min. For the same compound, the EC50 (Hepatitis B virus [11]) was 0.03 µM, the EC90 (Hepatitis B virus [11]) was 6.37 µM and the selectivity ratio [12] was 570. It also gave an EC50 (Hepatitis B virus [5]) of 0.01 µM and an EC90 (Hepatitis B virus [5]) of 4.2 µM.
Work on `Nc1ncnc2c1ncn2[C@H]1C[C@@H](OCP(=O)(O)O)CO1` yielded a CC50 at 120 h [1] of no less than 315 µM, an EC50 [2] of 5.23 µM and an EC50 [3] of 4.69 µM. It also gave a selectivity ratio [8] greater than 200, a CC50 [4] greater than 100 µM and a selectivity ratio [9] of no less than 67. For the same compound, the selectivity ratio [12] was no less than 60 and the EC50 (Hepatitis B virus [5]) was 0.5 µM.
With `CC(C)OC(=O)[C@H](C)NP(=O)(CO[C@H]1CO[C@@H](n2ccc(N)nc2=O)C1)Oc1ccccc1` (stereo partly drawn) the CC50 at 120 h [1] was greater than 160 µM, the EC50 [2] was greater than 160 µM and the EC50 [3] was greater than 160 µM. It also gave a selectivity ratio [8] greater than 2, a CC50 [4] greater than 100 µM and an EC50 (Hepatitis B virus [5]) of 47.9 µM.
For `Cc1cn([C@H]2C[C@@H](OCP(=O)(N[C@@H](C)C(=O)OC(C)C)Oc3ccccc3)CO2)c(=O)[nH]c1=O` (stereo partly drawn), the CC50 at 120 h [1] was 127 µM, the EC50 [2] was 0.424 µM and the EC50 [3] was 0.565 µM. It also gave a selectivity ratio [8] greater than 38, a CC50 [4] greater than 100 µM and a selectivity ratio [9] of 223. It also gave a selectivity ratio [12] of 295, an EC50 (Hepatitis B virus [5]) of 0.26 µM and an EC90 (Hepatitis B virus [5]) greater than 10 µM.
With `CC(C)CCOC(=O)C[C@H](NP(=O)(O)CO[C@H]1CO[C@@H](n2cnc3c(N)ncnc32)C1)C(=O)O` the Drug metabolism [13] was “Metabolite_Detected”.
With `CCCOC(=O)[C@H](Cc1ccccc1)NP(=O)(CO[C@H]1CO[C@@H](n2cnc3c(=O)[nH]c(N)nc32)C1)N[C@@H](Cc1ccccc1)C(=O)OCCC` the CC50 at 120 h [1] was greater than 62 µM, the EC50 [2] was greater than 62 µM and the EC50 [3] was greater than 62 µM. For the same compound, the CC50 [4] was greater than 100 µM and the EC50 (Hepatitis B virus [5]) was greater than 100 µM.
In the case of `CC(C)CCOC(=O)C[C@H](NP(=O)(CO[C@H]1CO[C@@H](n2cnc3c(N)ncnc32)C1)Oc1ccccc1)C(=O)OCCC(C)C` (stereo partly drawn), the CC50 at 120 h [1] is reported as 16.9 µM, the EC50 [2] is reported as 0.0036 µM and the half-life at 0.1 µM [6] is reported as 8 min. For the same compound, the EC50 [3] was 0.0216 µM, the selectivity ratio [7] was 8810 and the Stability [14] was “Unstable”. The selectivity ratio [8] was greater than 1250, the Drug metabolism [15] was “Metabolite_Detected” and the CC50 [4] was 35.2 µM. The selectivity ratio [9] was 792, the half-life at 100 µM [10] was 12.1 min and the EC50 (Hepatitis B virus [11]) was less than 0.01 µM. It also gave an EC90 (Hepatitis B virus [11]) of 0.36 µM, a selectivity ratio [12] of 4810 and a remaining at 14 h [16] of 43%. For the same compound, the EC50 (Hepatitis B virus [5]) was 0.01 µM and the EC90 (Hepatitis B virus [5]) was 0.98 µM.
For `CC(C)OC(=O)[C@H](C)NP(=O)(CO[C@H]1CO[C@@H](n2cnc3c(=O)[nH]c(N)nc32)C1)Oc1ccccc1` (stereo partly drawn), the CC50 at 120 h [1] was no less than 112 µM, the EC50 [2] was greater than 112 µM and the EC50 [3] was greater than 112 µM. It also gave a CC50 [4] greater than 100 µM, an EC50 (Hepatitis B virus [5]) greater than 100 µM and an EC90 (Hepatitis B virus [5]) greater than 100 µM.
`CC(C)OC(=O)[C@H](C)NP(=O)(CO[C@H]1CO[C@@H](n2cnc3c(=O)[nH]c(N)nc32)C1)N[C@@H](C)C(=O)OC(C)C` gave a CC50 at 120 h [1] of no less than 97.6 µM, an EC50 [2] greater than 97.6 µM and an EC50 [3] greater than 97.6 µM. It also gave a CC50 [4] greater than 100 µM, an EC50 (Hepatitis B virus [5]) greater than 100 µM and an EC90 (Hepatitis B virus [5]) greater than 100 µM.
